Published values of several laboratories.
Target: Mitogen-activated protein kinase 14 (MAPK14, Homo sapiens, UniProt Q16539)

CC(C)(C)c1cc(C=C(C#N)C#N)cc(Br)c1O — remaining activity (enzyme activity; inhibitor; 0.5 µM): 98.3%
Cc1nn(C)cc1-c1nc2c(N3CCN(Cc4ccc(Cl)cc4)CC3)c(Cl)cnc2[nH]1 — remaining binding (binding; competition with immobilised ligand; 1 µM): 71%
N#CC1(c2ccccn2)CCN(Cc2cc(C(=O)O)c(=O)n3ccccc23)CC1 — remaining binding (cell-free assay; competition with immobilised ligand; 1 µM): 100%
O=c1[nH]c2ccccc2n1C1CCN(Cc2ccc(-c3[nH]c4cc5ncnc5cc4nc3-c3ccccc3)cc2)CC1 — remaining signal (cell-free assay; 0.5 µM): 99.7%
COc1ncccc1-c1cnn2ccc(N3CCN(C(=O)OC(C)C)CC3)nc12 — remaining binding (binding; competition with immobilised ligand; 1 µM): 94%
Cn1cncc1[C@@](O)(COc1ccc(C#N)cc1-c1ccc(OC(F)(F)F)cc1)c1ccc(C#N)cc1 — remaining binding (cell-free assay; competition with immobilised ligand; 1 µM): 100%
O=C(Nc1cccnn1)N1CCN([C@@H]2CCOc3cc(C(F)(F)F)ccc32)CC1 — inhibition (enzyme activity; inhibitor; 20 µM): -20%
C#Cc1n[nH]c2c(-c3cn(C(C)c4ccccn4)c(=O)[nH]c3=O)cc(F)cc12 (stereo not shown) — inhibition (enzyme activity; inhibitor; 1 µM): -4.4%
Cc1ncc(C)n2nc(/C=C/c3nc(N4CCCC4)cc(N4CCOCC4)n3)nc12 — inhibition (enzyme activity; inhibitor; 10 µM): 0%
COc1cc(Cl)c(C(=O)N[C@@H](CN[C@H]2CC[C@@H](N)CC2)Cc2ccc(C#N)cc2)cc1-c1ccc(CN[C@H](C)c2ccc(C)cc2)o1 — remaining activity (enzyme activity; inhibitor; 1 µM): 107%
